Compound activity: PubChem BioAssay, Johns Hopkins Ion Channel Center
MrgX1 antagonist = antagonists of human MrgX1 receptor; MRGX1-HEK293 calcium flux, Fluo-4, BAM8-22 antagonism; active compounds read low; 1.3% of 310,000 active; AID 588676; B-score at 10 µM; Q96LB2;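 active = calcium-response B-score plate-corrected more than 3 library SD below zero, starting fluorescence within 5 deviations, no agonist response on first addition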;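 also: peak minus trough fluorescence over baseline after final BAM8-22 challenge near maximal dose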
Target sequence (Q96LB2 whole entry, looked up): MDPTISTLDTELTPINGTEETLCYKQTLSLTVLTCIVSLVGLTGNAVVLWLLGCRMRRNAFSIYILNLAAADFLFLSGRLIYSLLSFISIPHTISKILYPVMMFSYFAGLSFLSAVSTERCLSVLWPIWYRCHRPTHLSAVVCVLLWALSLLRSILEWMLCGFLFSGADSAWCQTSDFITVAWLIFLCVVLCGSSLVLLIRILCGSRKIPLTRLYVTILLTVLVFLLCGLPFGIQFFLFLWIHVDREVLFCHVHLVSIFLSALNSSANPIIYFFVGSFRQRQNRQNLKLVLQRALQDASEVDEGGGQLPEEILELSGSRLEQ
RGS4 inh = human RGS4 inhibition | P49798 | AID 463165 | 0.45% of 310,000 active | B-score at 10 µM | HEK293 M3R/RGS4 inducible, Fluo-4 calcium flux; active compounds read high; triggered by carbachol at its EC20;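 active = B-score, a plate-corrected calcium signal, over three deviations above library mean, with baseline fluorescence within five deviations of library mean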;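 also: RGS4 expression induced by doxycycline in cells with stable M3 receptor; B-score is computed from the integrated fluorescence ratio over baseline after carbachol; higher B-score means a larger calcium signal and so more RGS4 inhibition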
Target sequence (P49798 whole entry, looked up): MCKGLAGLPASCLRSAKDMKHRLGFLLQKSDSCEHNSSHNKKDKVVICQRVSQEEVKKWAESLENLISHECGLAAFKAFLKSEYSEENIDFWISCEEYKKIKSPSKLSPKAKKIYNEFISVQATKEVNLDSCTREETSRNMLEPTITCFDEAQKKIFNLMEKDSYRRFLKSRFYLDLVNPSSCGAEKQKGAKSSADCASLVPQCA
MrgX1 agonist = agonists of human MrgX1 receptor | MrgX1-HEK293 cells, Fluo-4 calcium fluorescence, agonist mode; active compounds read high | Q96LB2 | 0.44% of 310,000 active | AID 588627 | B-score at 10 µM;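 active = calcium response B-score plate-corrected fluorescence ratio at least 3 library SD, with starting fluorescence B-score inside 5 SD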
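Material – MrgX1-expressing HEK293 cells · Input – 15,000 cells seeded per well · Dosing – compound as first of three additions · Times – overnight seeding, then 1 h dark dye loading · Measured by – kinetic Fluo-4 NW fluorescence of intracellular calcium · Read-out – B-scored fluorescence response ratio · Benchmarks – positive and negative control wells on each plate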
RGS4 act = RGS4 potentiation or activation | HEK293 M3R/inducible RGS4, carbachol calcium flux Fluo4; active compounds read low | 0.92% of 310,000 active | AID 463111 | B-score at 10 µM;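 active = B-score of the integrated calcium signal more than 4 SD below the library mean, with starting fluorescence not abnormally high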;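 also: negative B-score means reduced calcium response which marks RGS4 activation or potentiation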
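test system = HEK293 cells with stable M3R and inducible RGS4 | schedule = recording 10 s baseline at 1 Hz, 100 s post-agonist | technique = Fluo4-AM (2 µM) calcium-flux fluorescence, kinetic read | measure = Agonist-evoked peak-minus-minimum fluorescence over baseline, integrated ratio, B score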
MrgX1 allo act = human MrgX1 positive allosteric modulation, primary screen; MrgX1-HEK293, Fluo-4 calcium flux, FDSS; active compounds read high; Q96LB2; 0.63% of 310,000 active; B-score at 10 µM;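 active = plate-corrected calcium response at least 3 library SD above typical, normal starting fluorescence, not activating the receptor alone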;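 also: compound read alongside a low EC10 to EC30 dose of BAM8-22 agonist; peak minus trough fluorescence over baseline measured at the second addition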
A number is an active result; n = inactive; x = no result given. This is a sample that favours compounds with a hit; in the whole collection about 3.5% have one here.

SMILES | MrgX1 antagonist | RGS4 inh | MrgX1 agonist | RGS4 act | MrgX1 allo act
COc1ccc(-n2c(COc3ccc(C)cc3)n[nH]c2=S)cc1 | n | n | n | n | n
c1cc2c(cc1CN1CCN(C3CCCCCC3)CC1)OCO2 | n | n | n | -7.6 | n
CCC(C)(C)c1ccc(OCCCC[n+]2ccc(C)cc2)c(C(C)(C)CC)c1 | n | n | n | -9.3 | n
Cc1ccc(CSc2nc3ccccc3cc2C=O)cc1 | n | n | n | -8.3 | n
CC1CC(N(C(=O)c2ccco2)c2ccccc2)c2ccccc2N1 (configuration not stated) | n | n | n | n | 6.5
O=C(CCCCCCCCC(=O)N/N=C/c1ccco1)N/N=C/c1ccco1 | -5.7 | n | n | n | n
O=C(NC1CCN(C(=O)N2CCOCC2)CC1)c1ccccc1 | n | n | n | n | n
CCOc1cc(/C=N/NC(=O)c2ccc(CN3CCOCC3)cc2)ccc1OCc1ccccc1 | n | n | n | -7.3 | n
Cc1cc(C)c(NC(=S)N2CCN(c3ccc([N+](=O)[O-])cn3)CC2)cc1C | n | n | n | n | n
CCCCOc1ccccc1C(=O)NNC(=S)NC(=O)c1ccccc1[N+](=O)[O-] | -5.8 | n | n | n | n
Cc1nc(NCC(c2ccccc2)N(C)C)c2c(C)c(C)sc2n1 (configuration not stated) | n | n | n | -9.5 | n
O=C(O)Cc1nn(Cc2ccc(Cl)cc2)c(=O)c2ccccc12 | n | n | n | n | n
CCOC(=O)c1ccc(OC)c(OC)c1Cl | n | n | n | n | n
COc1ccc(CSc2nnc(-c3ccncc3)n2C)cc1F | n | n | n | n | n
N#CC1=C(N)Oc2cc(O)ccc2C1c1ccccc1 (configuration not stated) | n | n | n | n | n
O=C(N/N=C/c1ccc(OC(F)F)cc1)c1cc[n+]([O-])cc1 | -6.03 | n | n | n | n
O=C(N/N=C/c1c(O)ccc2ccccc12)c1ccc(Br)o1 | -5 | n | n | n | n
CC(C)(C)c1ccc(C(=O)N2CCCN(c3ccc([N+](=O)[O-])cn3)CC2)cc1 | n | n | n | n | n
CCCOc1ccc(C(=O)N/N=C/c2ccc(-c3ccc(S(=O)(=O)Nc4ncccn4)cc3)o2)cc1 | n | n | 29.3 | n | n
O=C(CSc1nnc2ccccn12)N1CCOCC1 | n | n | n | n | n
Cc1ccc(C(=O)c2cc([N+](=O)[O-])ccc2N2CCCCC2)cc1C | n | n | n | -7.6 | n
CCNC(=O)CSc1nc2ccccc2c(=O)n1-c1cc(OC)ccc1OC | n | n | n | n | n
O=C(Nc1ccc(CN2CCCCC2)cc1)c1c(F)c(F)c(F)c(F)c1F | n | n | n | -7.29 | n
COc1ccc(CNc2ccc(C)cc2)cc1Br | n | n | n | n | n
CCN(Cc1ccc(NC(C)=O)cc1)CC1CCCN(CCc2cccc(F)c2)C1 (configuration not stated) | n | n | n | n | n
SMILES | MrgX1 antagonist | RGS4 inh | MrgX1 agonist | RGS4 act | MrgX1 allo act
O=S1(=O)N=C(N(CCO)/N=C/c2ccc(Br)cc2)c2ccccc21 | n | n | n | n | n
CC(Oc1ccc(-c2ccccc2)c(F)c1)c1ccn(S(=O)(=O)c2ccc(Br)cc2)n1 (configuration not stated) | -5.69 | n | n | n | n
CC(C)(C)OC(=O)NCCCCCNC(=O)c1[nH]cnc1C(=O)N[C@@H](Cc1ccccc1)C(=O)OCc1ccccc1 | n | n | n | -7.5 | n
CCc1ccc2c(c1)c(N=NC1=NC(=O)CS1)c(O)n2CC | n | 4.98 | n | n | n
Cc1cc(C)n2nc(C(=O)OCC(=O)c3c[nH]c4ccccc34)nc2n1 | -5.5 | n | n | n | n
O=C1CCCC(O)=C1N=Nc1ccc(C(=O)O)cc1 | n | n | n | n | n
CCOc1ccccc1CNC(=O)Cn1ccc2cc(S(=O)(=O)N3CCCC3)ccc21 | n | n | n | n | n
Cc1cc(OCC(=O)Nc2ccc(N3CCN(C(=O)c4ccco4)CC3)cc2)cc(C)c1Cl | n | n | n | n | n
Cc1c(Cl)cccc1NC(=O)COC(=O)c1c2c(nc3ccccc13)CCN(Cc1ccccc1)C2 | n | n | n | n | n
Nc1c(C(=O)c2ccccc2)sc2nsc(SCCN3CCCC3)c12 | n | n | n | n | n
Cc1ccc(-c2cc(-c3ccccc3O)nc(N/N=C/c3cccnc3)n2)cc1 | n | n | n | n | n
CC(C)(C)c1cc(C(=O)NNC(=O)Nc2ccccc2)n(Cc2ccccc2)n1 | -4.9 | n | n | n | n
O=C1Nc2ccccc2/C1=C/c1cnc(-c2ccccc2)[nH]1 | n | n | n | -7.01 | n
O=C(CSc1nc2ccccc2o1)N1CCCC1 | n | n | n | n | n
CC(=O)c1ccc(NC(=O)Nc2cccc3ccccc23)cc1 | n | n | n | n | n
CCSc1nnc2c(n1)[nH]c1c(C)cccc12 | n | n | n | n | n
Cc1ccc(NNC(=O)c2ccno2)cc1C | n | n | n | -7.48 | n
CCCCOc1ccc(Br)cc1/C(C)=N/NC1=NCCN1 | n | n | n | -8.1 | n
CC(C)(C)c1ccc(-c2nnc(SCCN3C(=O)c4ccccc4C3=O)o2)cc1 | n | n | n | n | n
COc1ccc(NC(=O)c2cncn2-c2ccccc2)cc1 | n | n | n | n | n
CCN1CCN(Cc2nc3cc(NC(=O)COc4ccc([N+](=O)[O-])cc4)ccc3n2C)CC1 | n | n | n | n | n
COc1c(C)cccc1C(=O)NC(=S)Nc1ccccc1N1CCCC1 | n | n | n | -7.6 | n
Cc1ccc(/C=C2\SC(=S)N(NS(=O)(=O)c3ccc(C)cc3)C2=O)cc1 | n | n | n | -8.2 | n
CCOC(=O)c1ccc(S(=O)(=O)NNC(=O)c2cccc(N(C)C)c2)cc1 | n | n | n | n | 7.14
CCOc1ccccc1C(=O)Nc1cccc(-c2nnc(-c3ccccc3)o2)c1 | n | n | n | -7.2 | n
SMILES | MrgX1 antagonist | RGS4 inh | MrgX1 agonist | RGS4 act | MrgX1 allo act
Cc1ccc(-n2nc(C)c3c(C)c(CCC(=O)Nc4ccc(CN5CCCC5)cc4)c(C)nc32)cc1 | n | n | n | -7.1 | n
COc1cccc(OCC(=O)NNC(=S)Nc2ccc(Cl)cc2Cl)c1 | n | n | n | n | n
O=C(c1ccc(Cn2cc(Br)cn2)cc1)N1N=C(C(F)F)CC1(O)C(F)F (configuration not stated) | n | n | n | -7.88 | n
N#C/C(C(N)=O)=c1/ccc2c(c1)N1C3=C(CCCC3)CC3CCCCC31N=2 (configuration not stated) | n | n | n | -8.76 | n
O=C(NCCCNC(=O)c1ccc(F)cc1)c1ccc(F)cc1 | n | n | n | n | n
CC(=O)NNC(=S)NC(=O)C(c1ccccc1)c1ccccc1 | n | n | 35 | n | n
